# Laboratory results: ChEMBL document CHEMBL3259541, “Synthesis and biological evaluation of antimetastatic agents predicated upon dihydromotuporamine C and its carbocyclic derivatives” (J Med Chem, 2014)
# Experiments:
# CHO = assay: Cytotoxicity against CHO cells assessed as cell growth after 48 hrs incubation by MTS assay in presence of 1 mM aminoguanidine; assay type: cell-based; conditions: Cricetulus griseus
# Method in brief: (§1)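 CHO and polyamine-transport-deficient CHO-MG* cells pretreated 24 h with 1 mM aminoguanidine, then exposed to compound for 48 h at 37 °C. Triplicate. IC50 taken as 50% growth inhibition. PTS selectivity expressed as the CHO-MG*/CHO IC50 ratio.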
# [1] = Cytotoxicity against human L3.6PL cells assessed as inhibition of cell growth after 48 hrs incubation by MTS assay in presence of 250 uM aminoguanidine treated 24 hrs prior compound addition; assay type: functional, cell-based; conditions: for IC50: Homo sapiens, L3.6pl
# Method in brief: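 L3.6pl cells pretreated 24 h with 250 μM aminoguanidine, then incubated with compound for 48 h at 37 °C. Triplicate. IC50 is the concentration giving 50% growth inhibition and IC5 the concentration giving 5% inhibition, both versus untreated control.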
# polyamine transporter = assay: Selectivity ratio of IC50 for polyamine transporter deficient CHO-MG cells to IC50 for CHO cells by MTS assay; assay type: ADME, cell-based, Cricetulus griseus; conditions: chinese hamster, polyamine transporter deficient CHO-MG cells and CHO cells; read-out: Ratio IC50; method in brief: as §1
# CHO-MG = assay: Cytotoxicity against polyamine transporter deficient CHO-MG cells assessed as cell growth after 48 hrs incubation by MTS assay in presence of 1 mM aminoguanidine; assay type: ADME, cell-based; conditions: Cricetulus griseus; method in brief: as §1
# [2] = Antimigratory activity against human L3.6PL cells assessed as cell migration inhibition at 0.6 uM after 48 hrs incubation by wound healing assay in presence of 250 uM aminoguanidine treated 24 hrs prior compound addition; assay type: functional
# [3] = Antimigratory activity against human L3.6PL cells assessed as cell migration inhibition at 2 uM after 48 hrs incubation by wound healing assay in presence of 250 uM aminoguanidine treated 24 hrs prior compound addition; assay type: functional
# [4] = Antimigratory activity against human L3.6PL cells assessed as cell migration inhibition at 1 uM after 48 hrs incubation by wound healing assay in presence of 250 uM aminoguanidine treated 24 hrs prior compound addition; assay type: functional
# L3.6pl = assay: Antimigratory activity against human L3.6PL cells assessed as cell migration inhibition after 48 hrs incubation by wound healing assay in presence of 250 uM aminoguanidine treated 24 hrs prior compound addition; assay type: functional, cell-based
SMILES,IC50 (CHO) [µM],IC5 [1] [µM],IC50 [1] [nM],selectivity ratio (polyamine transporter),IC50 (CHO-MG) [µM],inhibition (INH) [2] [%],inhibition (INH) [3] [%],inhibition (INH) [4] [%],inhibition (L3.6pl)
Cl.NCCCCNCCCCNC1CCCCCCCCCCCCCC1,4.53,2,2800,1,5.18,,,,
Cl.NCCCNCCCNC1CCCCCCCCCCCCCC1,2.84,2,2800,2.1,5.95,19.3,32.9,,
Cl.NCCCCNCCCCN1CCCCCCCCCCCCCC1,4.38,1,1800,1,4.67,16.7,,29.6,
Cl.NCCCCNCCCCNCC1CCCCCCCCCCCCCC1,47.8,40,48700,1,45.5,,,,Dose-dependent effect
